The record followed here is ChEMBL document CHEMBL1149461, “Synthesis and structure-activity relationship studies of CD4 down-modulating cyclotriazadisulfonamide (CADA) analogues” (J Med Chem, 2006).

Experiment [1] has as its system MT4. Nature of the experiment: Inhibition of CD4 antigen expression in MT4 cells. It counts as functional, cell-based. The note with it: Homo sapiens. In a few lines: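 MT-4 cells were labelled with FITC-conjugated anti-CD4 mAb to read surface CD4 by mean fluorescence intensity. IC50 is the concentration giving 50% loss of cell-surface CD4. Top concentrations tested were 15 or 75 µM. Where 50% reduction was not reached, the value is reported as a lower limit based on the highest concentration used.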

The test system of experiment [2] is Human immunodeficiency virus 1. Nature of the experiment: Antiviral activity against HIV1 NL4.3 in MT4 cells. It counts as functional, organism-based. The following applies: Human immunodeficiency virus 1, NL4.3, MT4.
For experiment [3], the system named is MT4. Nature of the experiment: Cytotoxicity against MT4 cells. It counts as functional. The following applies: Homo sapiens.

Where only a bound is given, the exact number is not on record here.

`C=C1CN(S(=O)(=O)c2ccc(C)cc2)CCCN(Cc2ccccc2)CCCN(S(=O)(=O)c2cccc3c(N(C)C)cccc23)C1`: the results for the IC50 in experiment [1] (read-out: IC50), in experiment [1] (read-out: Log IC50 (converted)) and in experiment [2] were 1300 nM, 1290 nM and 9500 nM, respectively. In experiment [3], the CC50 is > 75 µM.
The like results for `C=C1CN(S(=O)(=O)c2ccc(OC)cc2)CCCNCCCN(S(=O)(=O)c2ccc(OC)cc2)C1` were, in that order, 5300 nM, 5250 nM, 6300 nM and 43 µM.
The like results for `C=C1CN(S(=O)(=O)c2ccc(OC)cc2)CCCN(CCC(C)C)CCCN(S(=O)(=O)c2ccc(OC)cc2)C1` were, in that order, 290 nM, 288 nM, 630 nM and 53 µM.
Turning to `C=C1CN(S(=O)(=O)c2ccc(Br)cc2)CCCN(C(=O)OCC)CCCN(S(=O)(=O)c2ccc(Br)cc2)C1`, the IC50 in experiment [1] (read-out: IC50) is 12400 nM; in experiment [1] (read-out: Log IC50 (converted)) it was 12300 nM. The same molecule had a CC50 in experiment [3] of 29 µM.
With `C=C1CN(S(=O)(=O)c2ccc(OC)cc2)CCCN(Cc2ccccc2)CCCN(S(=O)(=O)c2ccc(OC)cc2)C1`, the IC50 is 220 nM in experiment [1] (read-out: IC50), 219 nM in experiment [1] (read-out: Log IC50 (converted)) and 620 nM in experiment [2]. The same molecule displayed a 50% cytotoxic concentration (CC50) in experiment [3] of 26 µM.
As to `C=C1CN(S(=O)(=O)c2ccc(C)cc2)CCCN(CC2CCCCC2)CCCN(S(=O)(=O)c2cccc3c(N(C)C)cccc23)C1`, the IC50 was 610 nM in experiment [1] (read-out: IC50), 617 nM in experiment [1] (read-out: Log IC50 (converted)) and 1800 nM in experiment [2]. The same molecule displayed a CC50 in experiment [3] of 49 µM.

What is called IC50 is the concentration at which inhibition is half-maximal. The CC50 is the concentration giving 50% cytotoxicity. A high value points to better tolerance by the cells.
